PMC4303305 (Biochemistry, 2014)
Residue numbers refer to the chain shown, from its start. Numbers in names are those of the source. Entries after “also recorded” stand apart in the source; their conditions may differ. Like-named read-outs stand apart in the source and are kept apart here.

Tests used:
[1] = Size-exclusion FPLC retention of nitrophorins, mutants and ligand complexes; format: physicochemical, Rhodnius prolixus; conditions: for dimer formation: under any conditions / at any pH
Summary of the method: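 Analytical run on Superdex75 at 4 °C in 100 mM sodium acetate, NaCl added to 220 mM total ionic strength. Protein at 1 mM was run at pH 5.0, 5.25, 5.5 and 5.75. Separately, protein from 1 to 0.025 mM was run at pH 5.0. Elution position compared with molecular weight standards.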

[2] = Stopped-flow kinetics of release of NO from the nitrophorins; format: binding, Rhodnius prolixus; conditions: for NO Kd (NO dissociation): 5–10 μM in 100 mM sodium phosphate buffer
Summary of the method: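 Stopped-flow measurement of NO release from NO-bound nitrophorins with native or M0-bearing N-termini. Dissociation Kd obtained at pH 5.0 and 7.5 in dilute solution, 5–10 μM protein in 100 mM sodium phosphate buffer.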

[3] = cited from earlier work
[4] = format: physicochemical, Rhodnius prolixus; conditions: for state of the dimer: pH 7.3
Summary of the method: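 Recombinant nitrophorin refolded from inclusion bodies, reconstituted with excess hemin at pH 7.5, then purified by size-exclusion at pH 5.0. ¹H{¹⁵N} HSQC spectra recorded across pH: 0.2 mM protein at pH 5.0, 5.5 and 6.0; 0.8 mM at pH 6.5. pH 6.5 peaks assigned from pH 7.3 assignments, following cross-peaks through intermediate spectra. NO-bound sample run at 3.7 mM and after dilution to 0.88 mM.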

[5] = column pH 7.5, measured at pH 8.0 rather than pH 7.5 (footnote a)

B1: A1K: site-directed mutant of NP4, M0 present (N-terminus MKCTK...) (protein)
chain: MKCTKNAIAQTGFNKDKYFNGDVWYVTDYLDLEPDDVPKRYCAALAAGTASGKLKEALYHYDPKTQDTFYDVSELQVESLGKYTANFKKVDKNGNVKVAVTAGNYYTFTVMYADDSSALIHTCLHKGNKDLGDLYAVLNRNKDAAAGDKVKSAVSAATLEFSKFISTKENNCAYDNDSLKSLLTK
[1]; pH 5.0
  monomer or dimer on the size-exclusion column: monomer

B2: (M0)NP1: recombinant NP1 retaining methionine M0 at the N-terminus (MKCTK...) (protein)
chain: MKCTKNALAQTGFNKDKYFNGDVWYVTDYLDLEPDDVPKRYCAALAAGTASGKLKEALYHYDPKTQDTFYDVSELQEESPGKYTANFKKVEKNGNVKVDVTSGNYYTFTVMYADDSSALIHTCLHKGNKDLGDLYAVLNRNKDTNAGDKVKGAVTAASLKFSDFISTKDNKCEYDNVSLKSLLTK
[1]; pH 5.0
  monomer or dimer on the size-exclusion column: not a dimer
[1]
  dimer formation: do not form dimers
[1]; listed as recombinant NP1
  dimer formation: not a dimer at any pH
[2]; pH 5.0
  NO Kd (NO dissociation): 0.426 ± 0.005 s^–1
[2]; pH 7.5
  NO Kd (NO dissociation): 2.32 ± 0.07 s^–1
[3]; [5]
  NO Kd (NO dissociation): 2.2 ± 0.01 ^a s^–1
[3]; pH 5.0, ref 17
  NO Kd (NO dissociation): 0.20 ± 0.01 s^–1

B3: NP1(K1A) (protein)
chain: ACTKNALAQTGFNKDKYFNGDVWYVTDYLDLEPDDVPKRYCAALAAGTASGKLKEALYHYDPKTQDTFYDVSELQEESPGKYTANFKKVEKNGNVKVDVTSGNYYTFTVMYADDSSALIHTCLHKGNKDLGDLYAVLNRNKDTNAGDKVKGAVTAASLKFSDFISTKDNKCEYDNVSLKSLLTK
[1]; pH 5.0
  monomer or dimer on the size-exclusion column: broad peak that encompasses the retention times expected for a dimer and a monomer
[1]; pH 5.0, NO added / bound
  monomer or dimer on the size-exclusion column: form dimers; also recorded: two peaks, the first of which is the dimer

B4: (M0)NP1sym: (M0)NP1 containing the symmetrical heme, 2,4-dimethyldeuterohemin (protein, UniProt Q26239 24-207, looked up)
Nitrophorin-1: B3 chain with A1K
modifications: Met0; 2,4-dimethyldeuterohemin heme
[2]; pH 5.0
  NO Kd (NO dissociation): 0.218 ± 0.004 s^–1
[2]; pH 7.5
  NO Kd (NO dissociation): 2.66 ± 0.27 s^–1

B5: Nat. N-term NP1 ^c: native N-terminal NP1 (N-terminus KC...) (protein, UniProt Q26239 24-207, looked up)
Nitrophorin-1: B3 chain with A1K
[2]; pH 5.0
  NO Kd (NO dissociation): 0.032 ± 0.011 s^–1
[2]; pH 7.5
  NO Kd (NO dissociation): 1.11 ± 0.04 s^–1

B6: native N-terminal NP1: NP1 expressed with a leader sequence, giving the native N-terminus KCTK... (protein)
chain: B3 chain with A1K
modifications: left off: His6, C-terminal, kept
[1]; pH 5.0, NO added / bound
  monomer or dimer on the size-exclusion column: form dimers

B7: NP4: NO-carrying heme protein from the salivary glands of Rhodnius prolixus, recombinant, N-terminus ACTK... (protein)
chain: ACTKNAIAQTGFNKDKYFNGDVWYVTDYLDLEPDDVPKRYCAALAAGTASGKLKEALYHYDPKTQDTFYDVSELQVESLGKYTANFKKVDKNGNVKVAVTAGNYYTFTVMYADDSSALIHTCLHKGNKDLGDLYAVLNRNKDAAAGDKVKSAVSAATLEFSKFISTKENNCAYDNDSLKSLLTK
[1]; pH 5.0, 1 mM
  monomer or dimer on the size-exclusion column: pure dimer
[1]; pH 5.0, serial dilution to 0.025 mM
  monomer or dimer on the size-exclusion column: fairly pure monomer
[2]; pH 5.0
  Kd for the loss of NO from NP4, times that from NP1: 0.6
  NO Kd (NO dissociation): 0.020 ± 0.003 s^–1
[2]; pH 7.5
  Kd for the loss of NO from NP4, times that of NP1: 1.4
  NO Kd (NO dissociation): 1.60 ± 0.11 s^–1
[3]; [5]
  NO Kd (NO dissociation): 2.6 ± 0.1 ^a s^–1
[3]; pH 5.0, ref 17
  NO Kd (NO dissociation): 0.14 ± 0.01 s^–1
[4]; pH 5.0, 0.2 mM
  monomer in 1H{15N} HSQC spectrum: some monomer present
[4]; pH 5.6, 0.5 mM, absence of NO
  oligomeric state in solution: mainly monomeric
[4]; pH 6.5, 0.8 mM
  dimer in 1H{15N} HSQC spectrum: not detectable
[4]; 3.7 mM, absence of NO
  state of the dimer: completely dissociated to monomer

B8: R39A (protein)
chain: B7 chain with R39A
[1]; pH 5.0
  monomer or dimer on the size-exclusion column: dimers

B9: NP4-ImH: NP4 with imidazole bound (protein)
chain: B7 chain
[1]; pH 5.0
  monomer or dimer on the size-exclusion column: dimers

B10: NP4 apoprotein: NP4 without heme (protein)
chain: B7 chain
[1]; pH 5.0
  monomer or dimer on the size-exclusion column: monomeric

B11: K125E (protein)
chain: B7 chain with K125E
[1]; pH 5.0
  monomer or dimer on the size-exclusion column: dimers

B12: D30N (protein)
chain: B7 chain with D30N
[1]; pH 5.0
  monomer or dimer on the size-exclusion column: monomers

B13: K125A (protein)
chain: B7 chain with K125A
[1]; pH 5.0
  monomer or dimer on the size-exclusion column: dimers

B14: NP4-NO: NP4 with nitric oxide bound to the heme (protein)
chain: B7 chain
[1]; pH 5.0
  monomer or dimer on the size-exclusion column: dimer
[4]; 0.88 mM, NO bound
  state of the dimer: still highly dimerized

B15: D30A (protein)
chain: B7 chain with D30A
[1]; pH 5.0
  monomer or dimer on the size-exclusion column: monomers

B16: Hm complex: NP4 with histamine bound to the heme iron (protein)
chain: B7 chain
[1]; all pH values, including those below 6.0
  monomer or dimer on the size-exclusion column: monomer
[1]; pH 5.0
  monomer or dimer on the size-exclusion column: monomer

B17: K38A (protein)
chain: B7 chain with K38A
[1]; pH 5.0
  monomer or dimer on the size-exclusion column: dimers
